# Active and inactive are the calls of the source. The calls are words filed in the database; no cut-off is given here.
# Key:
# Pseudomonas aeruginosa [1] = test: Bactericidal activity against Pseudomonas aeruginosa isolate 3 with AMP-CFZ-CTX-CIP-GEN-IPM-LVX-SXT-TET-TOB resistance phenotype assessed as concentration required for >= 3 log10 CFU/ml reduction in viable bacteria in sodium phosphate buffer at pH 7.4 after 1.5 hrs by liquid microdilution assay; type: functional
# Summary of the method: (§1)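 Clinical multidrug-resistant isolates grown to mid-log in tryptone soy broth and stored frozen. Exponential cells resuspended in 10 mM sodium phosphate buffer, pH 7.4, at 1 × 10^7 CFU/ml; 10 μl incubated with graded peptide concentrations in 100 μl at 37°C for 1.5 h. Plated on tryptone soy agar, CFU read after 24 h at 37°C. Peptide stocks in 20% ethanol.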
# [2] = tested on: Stenotrophomonas maltophilia; test: Bactericidal activity against Stenotrophomonas maltophilia isolate 2 with AMK-CIP-CTX-IPM-MEM-SAM-TZP resistance phenotype assessed as concentration required for >= 3 log10 CFU/ml reduction in viable bacteria in 20% heat-inactivated human serum after 1.5 hrs by liquid microdilution assay; type: functional
# Summary of the method: (§2)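 The buffer microdilution kill assay (1 × 10^7 CFU/ml mid-log cells, 10 μl in 100 μl, 37°C, 1.5 h, CFU on tryptone soy agar after 24 h) with serum added to 20% or 40% final. Serum was pooled from five healthy donors, clotted at room temperature, spun at 300 × g and heat-inactivated at 56°C for 30 min.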
# [3] = tested on: Stenotrophomonas maltophilia; test: Bactericidal activity against Stenotrophomonas maltophilia isolate 2 with AMK-CIP-CTX-IPM-MEM-SAM-TZP resistance phenotype assessed as concentration required for >= 3 log10 CFU/ml reduction in viable bacteria in 40% heat-inactivated human serum after 1.5 hrs by liquid microdilution assay; type: functional; summary of the method: as §2
# Acinetobacter baumannii [4] = test: Bactericidal activity against Acinetobacter baumannii isolate 3 with AMP-AMC-CFZ-CIP-IPM-SXT-TET-TOB resistance phenotype assessed as concentration required for >= 3 log10 CFU/ml reduction in viable bacteria in 40% heat-inactivated human serum after 1.5 hrs by liquid microdilution assay; type: functional; summary of the method: as §2
# Enterococcus faecium [5] = test: Antimicrobial activity against Enterococcus faecium isolate 3 with AMP-CIP-CTX-ERY-GEN-LVX-SXT-TEC-VAN resistance phenotype at bactericidal concentration within 30 mins; type: functional, organism-based
# Summary of the method: (§3)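 Time-kill in 10 mM sodium phosphate buffer, pH 7.4: 1 × 10^7 CFU/ml mid-log clinical isolate (10 μl) exposed at 37°C to peptide at the 1.5-h bactericidal concentration or twofold that, in 100 μl. Samples taken from 2 min onward, plated on tryptone soy agar, CFU counted after 24 h at 37°C. Killing taken as ≥3 log10 CFU/ml drop.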
# Acinetobacter baumannii [6] = test: Antimicrobial activity against Acinetobacter baumannii isolate 3 with AMP-AMC-CFZ-CIP-IPM-SXT-TET-TOB resistance phenotype assessed as time to kill at bactericidal concentration; type: functional; summary of the method: as §3
# Pseudomonas aeruginosa [7] = test: Antimicrobial activity against Pseudomonas aeruginosa isolate 1 with AMP-CFZ-CIP-CTX-CXM-GEN-LVX-SXT-TET resistance phenotype at twofold bactericidal concentration after 10 to 30 mins by time kill assay; type: functional, organism-based; summary of the method: as §3
# Enterococcus faecium [8] = test: Bactericidal activity against Enterococcus faecium isolate 3 with AMP-CIP-CTX-ERY-GEN-LVX-SXT-TEC-VAN resistance phenotype assessed as concentration required for >= 3 log10 CFU/ml reduction in viable bacteria in sodium phosphate buffer at pH 7.4 after 1.5 hrs by liquid microdilution assay; type: functional; summary of the method: as §1
# Staphylococcus aureus = test: Bactericidal activity against Staphylococcus aureus isolate 1 with AMC-AMP-CIP-ERY-GEN-OXA-RIF resistance phenotype assessed as concentration required for >= 3 log10 CFU/ml reduction in viable bacteria in sodium phosphate buffer at pH 7.4 after 1.5 hrs by liquid microdilution assay; type: functional; summary of the method: as §1
# Acinetobacter baumannii [9] = test: Bactericidal activity against Acinetobacter baumannii isolate 3 with AMP-AMC-CFZ-CIP-IPM-SXT-TET-TOB resistance phenotype assessed as concentration required for >= 3 log10 CFU/ml reduction in viable bacteria in sodium phosphate buffer at pH 7.4 after 1.5 hrs by liquid microdilution assay; type: functional; summary of the method: as §1
substance,measurement,setting,value
H-GIFSKLAGKKLKNLLISG-NH2,Activity,Pseudomonas aeruginosa [1],0.5 µM
same,Activity,[2],8 µM
same,Activity,[3],16 µM
same,Activity,Acinetobacter baumannii [4],32 µM
same,Activity,Enterococcus faecium [5],inactive
same,Time,Acinetobacter baumannii [6],2 min
same,Activity,Pseudomonas aeruginosa [7],Active
same,Activity,Enterococcus faecium [8],2 µM
same,Activity,Staphylococcus aureus,32 µM
same,Activity,Acinetobacter baumannii [9],1 µM
